Usually GI50 stands for the concentration that inhibits growth by half.

Active and inactive are the calls of the source. No cut-off for these calls is given here.

Data set [1] in a line: Antiproliferative activity against human Imatinib-resistant DFSP105 cells assessed as cell growth inhibition incubated for 48 hrs by BrdU cell proliferation assay. The data set is classed as functional. The essentials:
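DFSP105 cells (IMDM, 15% FBS, passages 10-30) seeded at 2500/well; drug added in fresh medium 24 h after plating, 48 h exposure, BrdU added for final 24 h. Proliferation read by BrdU chemiluminescent ELISA; GI50 = 50% growth inhibition concentration.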

The test system of data set [2] is Imatinib-resistant DFSP105 cell. The data set can be described thus: Antitumor activity against human Imatinib-resistant DFSP105 cells xenografted in athymic nude mouse assessed as tumor growth inhibition by measuring tumor size at 75 mg/kg,po daily for 5 weeks. In kind it is functional, organism-based. A digest of the protocol:
(§1)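 S.c. DFSP105 xenografts (2 million cells in Matrigel) in athymic nude mice, treated after ~5 weeks establishment with daily gavage: imatinib 75 mg/kg in water or PD-0332991 150 mg/kg in HCl/Cremophor EL/PEG 300/acetate pH 4.6 vehicle, versus untreated, for 5 weeks. Tumor volume and body weight monitored weekly; mean ± SE.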
Background: In xenograft studies the graft and the host belong to different species.

Data set [3] shares this test system. The data set can be described thus: Antitumor activity against human Imatinib-resistant DFSP105 cells xenografted in athymic nude mouse assessed as tumor cell density at 75 mg/kg,po daily for 5 weeks by immunohistochemistry analysis. In kind it is functional, organism-based. A digest of the protocol: (§2)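 Athymic nude mice given 2 million DFSP105 cells s.c. in Matrigel; after ~5 weeks tumor establishment, daily gavage (imatinib 75 mg/kg in water; PD-0332991 150 mg/kg in HCl/Cremophor EL/PEG 300/acetate pH 4.6 vehicle) for 5 weeks. BrdU i.p. 2 h before CO2 euthanasia; resected tumors examined histologically for cell density and BrdU-positive nuclei.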

Data set [4] is described as follows: Toxicity in athymic nude mouse xenografted with human Imatinib-resistant DFSP105 cells assessed as body weight loss at 75 mg/kg,po daily for 5 weeks. In kind it is organism-based. To be noted: in vivo, 840 h. A digest of the protocol:
as §1

In data set [5] the target is Platelet-derived growth factor receptor beta (Homo sapiens) (UniProt P09619). Conditions: Imatinib-resistant DFSP105 cell, dose 500.0 nM.
Sequence of Platelet-derived growth factor receptor beta (Homo sapiens) (P09619 whole entry): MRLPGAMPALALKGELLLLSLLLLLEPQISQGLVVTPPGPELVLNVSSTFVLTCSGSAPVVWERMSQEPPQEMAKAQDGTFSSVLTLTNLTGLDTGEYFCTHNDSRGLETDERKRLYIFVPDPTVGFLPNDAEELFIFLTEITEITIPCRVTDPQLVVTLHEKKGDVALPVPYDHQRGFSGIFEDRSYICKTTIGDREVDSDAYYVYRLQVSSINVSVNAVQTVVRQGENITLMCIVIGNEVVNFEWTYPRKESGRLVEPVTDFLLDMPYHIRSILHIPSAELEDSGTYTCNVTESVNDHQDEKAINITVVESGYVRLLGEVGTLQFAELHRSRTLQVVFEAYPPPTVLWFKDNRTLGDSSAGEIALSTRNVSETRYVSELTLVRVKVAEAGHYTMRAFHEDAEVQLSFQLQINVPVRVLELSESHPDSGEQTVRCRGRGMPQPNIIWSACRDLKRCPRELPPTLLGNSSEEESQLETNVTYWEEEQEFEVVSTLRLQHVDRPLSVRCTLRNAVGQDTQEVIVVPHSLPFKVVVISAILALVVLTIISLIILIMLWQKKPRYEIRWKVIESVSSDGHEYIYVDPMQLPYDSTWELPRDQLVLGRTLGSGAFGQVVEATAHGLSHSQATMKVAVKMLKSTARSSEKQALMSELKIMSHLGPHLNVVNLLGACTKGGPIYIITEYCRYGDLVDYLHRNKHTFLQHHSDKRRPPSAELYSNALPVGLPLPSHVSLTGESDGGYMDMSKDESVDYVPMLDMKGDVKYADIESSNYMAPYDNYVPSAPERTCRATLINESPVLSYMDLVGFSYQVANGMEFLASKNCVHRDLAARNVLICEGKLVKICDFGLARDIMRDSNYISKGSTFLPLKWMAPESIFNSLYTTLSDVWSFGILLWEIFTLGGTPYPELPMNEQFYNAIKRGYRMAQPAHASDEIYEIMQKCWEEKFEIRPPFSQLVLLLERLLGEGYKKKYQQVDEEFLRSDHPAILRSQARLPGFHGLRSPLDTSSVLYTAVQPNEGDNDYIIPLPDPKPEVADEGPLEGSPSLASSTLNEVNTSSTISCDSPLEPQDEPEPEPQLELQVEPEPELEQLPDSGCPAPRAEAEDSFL
The target in data set [6] is T1, Retinoblastoma-associated protein (Homo sapiens) (UniProt P06400).
T1 sequence (whole entry): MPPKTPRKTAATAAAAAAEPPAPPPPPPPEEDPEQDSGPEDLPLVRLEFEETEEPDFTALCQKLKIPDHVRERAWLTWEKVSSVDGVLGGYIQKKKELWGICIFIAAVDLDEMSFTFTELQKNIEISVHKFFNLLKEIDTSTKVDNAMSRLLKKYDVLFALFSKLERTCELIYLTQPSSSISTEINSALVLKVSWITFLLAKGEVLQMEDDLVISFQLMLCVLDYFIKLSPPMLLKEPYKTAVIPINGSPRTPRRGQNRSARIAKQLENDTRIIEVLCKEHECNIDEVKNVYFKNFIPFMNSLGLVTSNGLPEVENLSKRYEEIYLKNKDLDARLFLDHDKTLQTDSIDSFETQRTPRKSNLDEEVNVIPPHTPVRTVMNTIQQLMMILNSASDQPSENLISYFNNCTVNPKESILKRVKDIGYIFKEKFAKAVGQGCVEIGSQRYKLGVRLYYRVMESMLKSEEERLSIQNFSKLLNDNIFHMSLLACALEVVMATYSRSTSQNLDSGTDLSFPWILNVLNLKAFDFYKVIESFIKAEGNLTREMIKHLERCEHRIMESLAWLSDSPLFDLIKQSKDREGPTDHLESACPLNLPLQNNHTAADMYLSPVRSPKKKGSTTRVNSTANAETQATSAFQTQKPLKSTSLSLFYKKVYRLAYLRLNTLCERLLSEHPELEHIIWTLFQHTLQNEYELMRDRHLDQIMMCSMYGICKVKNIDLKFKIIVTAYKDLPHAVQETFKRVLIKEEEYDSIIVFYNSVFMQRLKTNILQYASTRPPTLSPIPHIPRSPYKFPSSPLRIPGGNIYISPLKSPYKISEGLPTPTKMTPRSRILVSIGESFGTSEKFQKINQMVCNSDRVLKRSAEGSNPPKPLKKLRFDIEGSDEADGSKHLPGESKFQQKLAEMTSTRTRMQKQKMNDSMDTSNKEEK
The data set can be described thus: Inhibition of RB1 phosphorylation at S795 residue in human Imatinib-resistant DFSP105 cells at […] incubated for 24 hrs by Western blot analysis. In kind it is cell-based. Conditions: Imatinib-resistant DFSP105 cell. The essentials: (§3)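 DFSP105 cells treated 24 h with CDK4/6 inhibitor over a dose series; whole-cell lysates cleared 14,000 rpm 30 min 4°C, protein by Bradford, then immunoblotting for phospho-RB1 and cyclin A.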
(In general: In western blotting, separated proteins are transferred to a membrane and probed.)

For data set [7], the target named is T1, Retinoblastoma-associated protein (Homo sapiens). The data set can be described thus: Inhibition of RB1 phosphorylation at S807 residue in human Imatinib-resistant DFSP105 cells at […] incubated for 24 hrs by Western blot analysis. To be noted: Imatinib-resistant DFSP105 cell. The data set is classed as cell-based. A digest of the protocol: as §3

For data set [8] the target is unchanged. The data set can be described thus: Inhibition of RB1 phosphorylation at S811 residue in human Imatinib-resistant DFSP105 cells at […] incubated for 24 hrs by Western blot analysis. In kind it is cell-based. Conditions: Imatinib-resistant DFSP105 cell. The essentials:
as §3

Data set [9] has as its system Imatinib-resistant DFSP105 cell. The data set can be described thus: Antiproliferative activity against human Imatinib-resistant DFSP105 cells assessed as decrease in Cyclin A expression at […] incubated for 24 hrs by Western blot analysis. The data set is classed as functional, cell-based. Conditions: […]. A digest of the protocol: as §3
For data set [10] the test system is unchanged. The data set can be described thus: Antitumor activity against human Imatinib-resistant DFSP105 cells xenografted in athymic nude mouse assessed as tumor growth inhibition by measuring tumor size at 150 mg/kg,po daily for 5 weeks. In kind it is functional, organism-based. The essentials:
as §1

Data set [11] shares this test system. The data set can be described thus: Antitumor activity against human Imatinib-resistant DFSP105 cells xenografted in athymic nude mouse assessed as decrease in RB1 phosphorylation at S795 residue in tumor at 150 mg/kg,po daily for 5 weeks by Western blot analysis. The data set is classed as functional, organism-based. The essentials:
(§4)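 Nude mice bearing s.c. DFSP105 xenografts (2 million cells in Matrigel, ~5 weeks to establish) dosed daily by gavage at 150 mg/kg in HCl/Cremophor EL/PEG 300/acetate pH 4.6 vehicle for 5 weeks; tumor lysates (homogenized in ice-cold buffer with protease inhibitors) immunoblotted for phospho-RB1.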

The test system is the same in data set [12]. The data set can be described thus: Antitumor activity against human Imatinib-resistant DFSP105 cells xenografted in athymic nude mouse assessed as decrease in RB1 phosphorylation at S807 residue in tumor at 150 mg/kg,po daily for 5 weeks by Western blot analysis. In kind it is functional, organism-based. A digest of the protocol:
as §4

Data set [13] has the same test system. The data set can be described thus: Antitumor activity against human Imatinib-resistant DFSP105 cells xenografted in athymic nude mouse assessed as tumor cell density at 150 mg/kg,po daily for 5 weeks by immunohistochemistry analysis. The data set is classed as functional, organism-based. The essentials:
as §2

A short description of data set [14]: Toxicity in athymic nude mouse xenografted with human Imatinib-resistant DFSP105 cells assessed as body weight loss at 150 mg/kg,po daily for 5 weeks. In kind it is organism-based. Conditions: in vivo, 840 h. The essentials: as §1

Regarding `CO[C@H]1C[C@@H]2CC[C@@H](C)[C@@](O)(O2)C(=O)C(=O)N2CCCC[C@H]2C(=O)O[C@H]([C@H](C)C[C@@H]2CC[C@@H](OCCO)[C@H](OC)C2)CC(=O)[C@H](C)/C=C(\C)[C@@H](O)[C@@H](OC)C(=O)[C@H](C)C[C@H](C)/C=C/C=C/C=C/1C` [EVEROLIMUS], the GI50 in data set [1] is 5 nM.

On to `Cc1ccc(NC(=O)c2ccc(CN3CCN(C)CC3)cc2)cc1Nc1nccc(-c2cccnc2)n1` [IMATINIB], for which the GI50 in data set [1] was more than 5000 nM. The result in data set [2] and in data set [3] was inactive. The Activity result in [4] is “Non-Toxic”. In data set [5], the inhibition result is “Active”.

With `CC(=O)c1c(C)c2cnc(Nc3ccc(N4CCNCC4)cn3)nc2n(C2CCCC2)c1=O` [PALBOCICLIB], the GI50 in [1] was 160 nM. The inhibition result in data set [6], in [7] and in data set [8] was “Active” throughout. Also, the result in data set [9], in data set [10], in [11] and in [12] was Active. For the same compound, the outcome in data set [13] was inactive. Also, the Activity result in data set [14] is “Non-Toxic”.

In the case of `CS(=O)(=O)N1CCN(Cc2cc3nc(-c4cccc5[nH]ncc45)nc(N4CCOCC4)c3s2)CC1` [PICTILISIB], the GI50 in data set [1] was 1900 nM.

Regarding `CN(C)C(=O)c1cc2cnc(Nc3ccc(N4CCNCC4)cn3)nc2n1C1CCCC1` [RIBOCICLIB], the GI50 in data set [1] stood at 276 nM. The inhibition entry in [6], in [7] and in data set [8] was “Active” throughout. The result in data set [9] was Active.

As for `CCN(CC)CCNC(=O)c1c(C)[nH]c(/C=C2\C(=O)Nc3ccc(F)cc32)c1C` [SUNITINIB], in [1], the GI50 is more than 5000 nM. Moreover, in data set [5], the inhibition entry was “Active”.

The record behind these values is ChEMBL document CHEMBL5647691, “CDKN2A/p16 Loss Implicates CDK4 as a Therapeutic Target in Imatinib-Resistant Dermatofibrosarcoma Protuberans” (Mol Cancer Ther, 2015).
